Consider two compounds from paper PMC4744243 (Oncogene, 2015).

Like-named read-outs stand apart in the source and are kept apart here. Bounds are passed on as bounds.

Assay [1] relates to H3K27Me2 and Me3 in K-P cells. Put plainly: Western blot of H3K27 methylation. The format is cell-based. Conditions: K-P cells treated with increasing doses. (Immunoblotting shows a protein as a band on a membrane.)
Assay [2] concerns K-R2- and K-R10-derived cell clones. The format is cell-based. The following applies: four K-R2- and K-R10-derived clones; 6-day.
Another assay concerns EZH2 Y641 mutant. The following applies: read-out: half-maximal inhibition (IC50); cited from earlier work.
A further assay has as its system EZH2 WT. Conditions: read-out: half-maximal inhibition (IC50); cited from earlier work.
Another assay concerns the target PRC2^Y111L (Homo sapiens, UniProt Q15910, Y111L). The format is biochemical. The following applies: for IC50: read-out: IC50 Y111L, [SAM] 1 µM; for IC50 Y111L: [SAM] 20 μM.
The test system of assay [3] is H3K27Me3 peptides in K-P cells. As to the kind of experiment: Histone tail profiling by mass spectrometry. The format is cell-based. The following applies: 2 or 10 µM, 3 days, vs DMSO control. Put shortly:
(§1)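 Karpas422 parental cells were grown in RPMI-1640 with 10% FBS at 37 °C and 5% CO2. Histones were extracted from pellets of 5 × 10^6 cells with a histone purification kit. Free lysines were blocked by derivatization, and methylated H3 peptides were then analysed by high-resolution mass spectrometry.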

Another assay concerns the target PRC2^Y641N/Y661D (Homo sapiens, UniProt Q15910, Y641N/Y661D). The format is biochemical. Conditions: for IC50: read-out: IC50 Y641N/Y6661D, [SAM] 20 μM.
Assay [4] relates to K-P (KARPAS422-parental cells). The format is cell-based. The following applies: 10 μM for 6 days.
In assay [5] the test system is H3K4, K9, K36 and K79 methylation. Put plainly: Western blot and histone profiling of other H3 methylation marks. The format is cell-based. The following applies: 2 or 10 µM, 3 days. Put shortly: as §1
The target in a further assay is PRC2^WT (Homo sapiens, UniProt Q15910). The format is biochemical. The following applies: read-out: IC50 WT, [SAM] 1 µM.
PRC2^WT, sequence (Q15910 whole entry): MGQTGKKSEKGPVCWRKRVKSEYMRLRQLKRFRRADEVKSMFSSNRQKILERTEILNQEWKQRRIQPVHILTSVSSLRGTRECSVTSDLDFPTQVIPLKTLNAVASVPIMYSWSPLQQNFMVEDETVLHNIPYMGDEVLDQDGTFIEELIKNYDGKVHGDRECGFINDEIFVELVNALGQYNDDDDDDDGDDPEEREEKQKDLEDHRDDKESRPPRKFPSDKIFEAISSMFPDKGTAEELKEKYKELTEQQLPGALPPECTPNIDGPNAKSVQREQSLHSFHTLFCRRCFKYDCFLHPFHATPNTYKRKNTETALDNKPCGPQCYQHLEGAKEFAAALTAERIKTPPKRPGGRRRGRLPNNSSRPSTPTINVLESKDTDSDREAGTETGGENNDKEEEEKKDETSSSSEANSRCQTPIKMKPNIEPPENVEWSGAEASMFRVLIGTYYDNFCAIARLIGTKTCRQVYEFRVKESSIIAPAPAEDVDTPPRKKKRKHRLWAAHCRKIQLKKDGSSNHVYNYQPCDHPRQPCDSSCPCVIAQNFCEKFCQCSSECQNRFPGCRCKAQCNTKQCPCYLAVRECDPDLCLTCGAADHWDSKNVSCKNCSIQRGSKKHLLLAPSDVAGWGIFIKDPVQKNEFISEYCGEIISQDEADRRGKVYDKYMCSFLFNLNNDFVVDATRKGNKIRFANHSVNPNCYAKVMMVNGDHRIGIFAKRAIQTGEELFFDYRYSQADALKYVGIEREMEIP
PRC2^WT, sequence (O75530 whole entry partner): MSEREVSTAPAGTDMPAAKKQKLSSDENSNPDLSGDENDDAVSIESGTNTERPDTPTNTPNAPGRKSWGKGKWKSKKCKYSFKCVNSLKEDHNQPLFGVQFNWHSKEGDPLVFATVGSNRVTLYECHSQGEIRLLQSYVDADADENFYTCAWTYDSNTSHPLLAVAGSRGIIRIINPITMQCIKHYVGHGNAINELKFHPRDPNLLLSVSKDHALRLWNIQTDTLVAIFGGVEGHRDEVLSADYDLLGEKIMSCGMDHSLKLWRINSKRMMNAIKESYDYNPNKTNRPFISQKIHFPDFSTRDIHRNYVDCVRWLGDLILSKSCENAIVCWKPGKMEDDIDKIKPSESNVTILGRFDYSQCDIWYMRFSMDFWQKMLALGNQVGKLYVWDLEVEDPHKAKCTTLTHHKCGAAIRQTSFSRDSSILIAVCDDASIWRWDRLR
PRC2^WT, sequence (Q15022 whole entry partner): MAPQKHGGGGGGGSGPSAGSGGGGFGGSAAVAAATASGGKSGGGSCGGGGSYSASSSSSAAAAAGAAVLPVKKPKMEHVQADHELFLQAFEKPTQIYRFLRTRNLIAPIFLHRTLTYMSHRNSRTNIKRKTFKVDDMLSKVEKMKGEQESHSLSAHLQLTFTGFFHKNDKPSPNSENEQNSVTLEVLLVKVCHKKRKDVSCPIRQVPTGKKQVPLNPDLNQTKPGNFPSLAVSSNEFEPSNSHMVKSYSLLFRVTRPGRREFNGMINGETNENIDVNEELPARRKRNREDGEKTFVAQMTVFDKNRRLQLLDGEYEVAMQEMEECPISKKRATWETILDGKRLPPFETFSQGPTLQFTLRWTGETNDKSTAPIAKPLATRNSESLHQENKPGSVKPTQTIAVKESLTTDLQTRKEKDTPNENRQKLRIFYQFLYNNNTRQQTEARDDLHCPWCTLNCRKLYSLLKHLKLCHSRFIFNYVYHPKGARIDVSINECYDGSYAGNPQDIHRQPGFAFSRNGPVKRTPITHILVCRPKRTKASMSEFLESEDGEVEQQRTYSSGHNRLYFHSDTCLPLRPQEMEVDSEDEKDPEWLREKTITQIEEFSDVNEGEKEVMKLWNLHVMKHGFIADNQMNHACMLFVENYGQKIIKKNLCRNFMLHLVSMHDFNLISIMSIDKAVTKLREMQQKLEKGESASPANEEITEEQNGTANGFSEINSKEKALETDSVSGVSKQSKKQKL
Assay [6] deals with K-P (KARPAS422-parental cells). Conditions: 6-day, compared with EI1.
In another assay the test system is tumor xenograft. Conditions: high-dose treatment; after cessation of the dosing; cited from earlier work.
Another assay relates to WSU-DLCL2 xenograft. The following applies: high-dose; 28-day treatment cycle; cited from earlier work.

PRC2^Y641N/Y661D, sequence (Q15910 whole entry Y641N/Y661D): as the sequence (Q15910 whole entry) above, with Y641N, Y661D counted along it
PRC2^Y641N/Y661D, sequence (O75530 whole entry partner): as the sequence (O75530 whole entry partner) above
PRC2^Y641N/Y661D, sequence (Q15022 whole entry partner): as the sequence (Q15022 whole entry partner) above
PRC2^Y111L, sequence (Q15910 whole entry Y111L): as the sequence (Q15910 whole entry) above, with Y111L counted along it
PRC2^Y111L, sequence (O75530 whole entry partner): as the sequence (O75530 whole entry partner) above
PRC2^Y111L, sequence (Q15022 whole entry partner): as the sequence (Q15022 whole entry partner) above

Regarding `CCC(CC)n1ccc2c(C(=O)NCc3c(C)cc(C)[nH]c3=O)cc(C#N)cc21` [EI1], in assay [1], the “H3K27Me2 and Me3 levels (western blot)” value was “both H3K27Me2 and Me3 levels decreased”. Moreover, the “growth inhibition in cell proliferation assay” value in assay [2] is “refractory”. Moreover, the IC50 with EZH2 Y641 mutant is 10 to 20 nM; in the assay on EZH2 WT, 10 to 20 nM; on PRC2^Y111L (substrate H3K27Me0 peptide) it was 3100 nM; on PRC2^Y111L (substrate H3K27Me1 peptide), 4200 nM; at PRC2^Y641N/Y661D (substrate H3K27Me1 peptide), > 25000 nM; on PRC2^Y641N/Y661D (substrate H3K27Me2 peptide) it was > 25000 nM. In addition, the figures for the IC50 on PRC2^WT (substrate H3K27Me0 peptide) and on PRC2^WT (substrate H3K27Me1 peptide) were 20 nM and 9 nM, respectively. The “IC50 Y111L” value against PRC2^Y111L (substrate H3K27Me0 peptide) and at PRC2^Y111L (substrate H3K27Me1 peptide) was “inactive” throughout. The “decrease of K27Me3 methylated peptides” value in assay [3] is recorded as > 2 fold. At PRC2^Y641N/Y661D (1 μM SAM, both H3K27Me1 and Me2 substrates), the “IC50 against PRC2^Y641N/Y661D, fold weaker compared with PRC2^Y641N” value is > 300 fold. For the same compound, the “reduction of BrdU incorporation compared with DMSO control” value in [4] is on record as > 90%. The “decrease in H3K4, K9, K36 and K79 methylation” value in assay [5] is recorded as “no noticeable decrease”.

Consider `CCN(c1cc(-c2ccc(CN3CCOCC3)cc2)cc(C(=O)NCc2c(C)cc(C)[nH]c2=O)c1C)C1CCOCC1` [EPZ-6438, reference compound], for which the “growth arrest (growth inhibition) in proliferation assay” value in assay [6] is “more potent in inducing growth arrest”. The “growth inhibition in cell proliferation assay” value in assay [2] is listed as “refractory”. In the assay with tumor xenograft, the “anti-tumor effect in tumor xenograft studies” value was “complete tumor regression without tumor regrowth”. The “reduction of BrdU incorporation compared with DMSO control” value in assay [4] is on record as > 90%. Further, the “decrease in H3K4, K9, K36 and K79 methylation” value in [5] was “no noticeable decrease”. In addition, the “anti-tumor effect in WSU-DLCL2 xenograft model” value with WSU-DLCL2 xenograft is “partial tumor regression”.
